# Experimental data as given in article PMC4565189 (Biochemistry, 2013).
# No end group written: not given here.
# Assays:
# [1] = tested on: α-synuclein self-association in SK-N-SH cells; assay type: cell-based, human
# [2] = tested on: PLCβ1; assay type: biochemical
# [3] = tested on: purified α-synuclein; assay: CoCl2-induced aggregation of purified α-synuclein, SDS gel; assay type: biochemical
# [4] = tested on: α-synuclein; assay type: cell-based, human
# [5] = tested on: PLCβ1; assay: Western blot of PLCβ1 level in SK-N-SH cells under oxidative stress; assay type: cell-based, human
# [6] = tested on: PLCβ1-α-synuclein association; assay: In vitro FRET: CPM-PLCβ1 / Dabcyl-α-synuclein association; assay type: binding; settings: 200 µM and 500 µM peptide
# [7] = tested on: α-synuclein self-association in PC12 cells; assay: GFP-α-synuclein/mCherry-α-synuclein FRET in PC12 cells; assay type: cell-based, human; settings: 50 µM peptide microinjected, viewed within 2 h
# Summary of the method: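 PC12 cells (DMEM, 10% horse serum, 5% FBS, 37 °C, 5% CO₂) are electroporated with eGFP- and mCherry-α-synuclein and plated on glass-bottom dishes 24 h later. Medium is switched to phenol-free L-15. Peptide (50 µM in pipette; 100 mM KCl, 5 mM K₂HPO₄, pH 7.4, 5 µM DAPI marker) is injected into cytoplasm for 0.4 s (30/15 hPa). Viable cells are selected, then confocal FRET is imaged within 2 h.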
# [8] = tested on: PLCβ1; settings: in cells; ref [16]; cited from earlier work
# [9] = tested on: PLCβ; settings: among α-synuclein binding partners; ref [15]; cited from earlier work
# [10] = tested on: PLCβ; settings: inhibition can be overcome by G proteins; ref [15]; cited from earlier work
# [11] = tested on: neuronal cells; settings: overexpression of α-synuclein; ref [34]; cited from earlier work
# [12] = tested on: PLCβ1-C3PO interaction; settings: in vitro FRET; ref Sahu, Guo, and Scarlata, unpublished results; cited from earlier work
compound,measurement,setting,value
[Cl-].[Cl-].[Co+2] [CoCl2],"GFP-α-synuclein/mCherry-α-synuclein FRET, oxidative stress",[1],significant increase in FRET
same,Amount of native PLCβ1,[2],reduces the amount of native PLCβ1
same,α-Synuclein aggregation induced by CoCl2,[3],produces visible α-synuclein aggregation
same,Amount of α-synuclein,[4],little effect on the amount of α-synuclein
same,α-Synuclein tetramers vs monomers,[4],increase in α-synuclein tetramers at the expense of monomers
same,Cellular level of PLCβ1,[5],significantly reduces the cellular level of PLCβ1
CKKVVLPTLASLR [peptide],PLCβ1-α-synuclein association,[6],inhibits PLCβ1-α-synuclein association
same,"GFP-α-synuclein/mCherry-α-synuclein FRET, peptide",[7],the same within error
α-synuclein,Intracellular level of PLCβ1,[8],raises the intracellular level of the enzyme
same,PLCβ1 degradation by calpain,[8],prevents PLCβ1 degradation by calpain
same,Affinity of PLCβ for α-synuclein,[9],one of the strongest affinities
same,PLCβ activity,[10],inhibits PLCβ activity
same,Inclusions and neuronal death on overexpression,[11],cause inclusions and neuronal death
same,Interaction of Alexa488-PLCβ1 with Alexa546-C3PO,[12],prevents Alexa488-PLCβ1 from interacting with Alexa546-C3PO
same,"Decrease of PLCβ1 level due to oxidation, effect of α-synuclein","[5]; oxidative stress, α-synuclein present",more pronounced in the presence of α-synuclein
